Calls of active or inactive are those of the source. The calls are words filed in the database; no cut-off is given here.
How the values were obtained:
[1] = target: T1, Beta-3 adrenergic receptor (Homo sapiens, UniProt P13945); test: (§1) Antagonist activity at human beta3 adrenergic receptor expressed in HEK293 cells co-expressing Galpha16 assessed as inhibition of isoproterenol-induced intercellular calcium mobilization pre-incubated for 10 mins before isoproterenol addition by Fluo-4AM dye-based fluorescence assay; type: functional, cell-based; settings: read-out: EC50 (the source's name)
Summary of the method: (§2)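 HEK293 cells stably co-expressing Gα16 and human β1, β2 or β3 receptor, seeded 24 h. Loaded with 2.00 µmol/L Fluo-4 AM in HBSS (BSA, glucose, 250 µmol/L sulfinpyrazone, pH 7.4) for 45 min at 37 °C. Compounds added for 10 min at room temperature, then isoproterenol dispensed. Calcium fluorescence read at ex 485/em 525 nm. IC50 taken from dose-response curves.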
Target sequence in this assay (P13945 whole entry): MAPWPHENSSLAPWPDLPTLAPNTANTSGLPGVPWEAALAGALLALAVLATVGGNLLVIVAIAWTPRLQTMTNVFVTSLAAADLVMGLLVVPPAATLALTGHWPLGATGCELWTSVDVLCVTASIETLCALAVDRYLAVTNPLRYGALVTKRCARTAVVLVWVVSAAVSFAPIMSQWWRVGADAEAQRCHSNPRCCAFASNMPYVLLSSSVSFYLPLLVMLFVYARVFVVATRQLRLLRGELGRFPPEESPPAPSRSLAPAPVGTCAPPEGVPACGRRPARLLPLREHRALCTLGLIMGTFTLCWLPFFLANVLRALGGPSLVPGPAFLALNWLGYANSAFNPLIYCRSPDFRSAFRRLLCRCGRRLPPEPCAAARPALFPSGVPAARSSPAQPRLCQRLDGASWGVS

[2] = target: Beta-2 adrenergic receptor (Homo sapiens, UniProt P07550); test: Antagonist activity at human beta2 adrenergic receptor expressed in HEK293 cells co-expressing Galpha16 assessed as inhibition of isoproterenol-induced intercellular calcium mobilization pre-incubated for 10 mins before isoproterenol addition by Fluo-4AM dye-based fluorescence assay; type: functional, cell-based; settings: read-out: EC50 (the source's name); summary of the method: as §2
[3] = target: Beta-1 adrenergic receptor (Homo sapiens, UniProt P08588); test: Antagonist activity at human beta1 adrenergic receptor expressed in HEK293 cells co-expressing Galpha16 assessed as inhibition of isoproterenol-induced intercellular calcium mobilization pre-incubated for 10 mins before isoproterenol addition by Fluo-4AM dye-based fluorescence assay; type: functional, cell-based; settings: read-out: EC50 (the source's name); summary of the method: as §2
Homo sapiens [4] = species: Homo sapiens; test: Selectivity index, ratio of EC50 for human beta1 adrenergic receptor to EC50 for human beta3 adrenergic receptor
[5] = target: T1, Beta-3 adrenergic receptor; test: as §1, with “Potency index, ratio of EC50 for L-748,337 to EC50 for test compound for antagonist” for “Antagonist”; type: functional, cell-based
Target sequence in this assay (P13945 whole entry, looked up): as the sequence (P13945 whole entry) above

Homo sapiens [6] = species: Homo sapiens; test: Selectivity index, ratio of EC50 for human beta2 adrenergic receptor to EC50 for human beta3 adrenergic receptor
[7] = target: Beta-3 adrenergic receptor (Mus musculus) (UniProt P25962); test: Antagonist activity at beta3 adrenergic receptor in mouse 3T3L1 cells assessed as inhibition of isoproterenol-induced lipolysis by measuring glycerol accumulation after 2 hrs; type: functional, cell-based
Summary of the method: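 3T3-L1 preadipocytes were grown on gelatin to confluence, then differentiated with 10 µg/ml insulin, 1 µM dexamethasone and 0.5 mM IBMX for 48 hr, followed by insulin alone for 48 hr. Mature adipocytes were washed and given phenol red-free DMEM with 2% fatty acid-free BSA and 1 µM isoproterenol ± antagonist for 2 hr. Glycerol in cleared medium was read by kit at 550 nm. Mean ± SE, three independent experiments.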

Mus musculus [8] = test: Antitumor activity against mouse C26 cells xenografted in BALB/c mouse assessed as decrease in tumor volume at 2.5 mg/kg, ip dosed daily for 13 days; type: functional, organism-based
Mus musculus [9] = test: Inhibition of tumor-induced body weight loss in BALB/c mouse xenografted with mouse C26 cells assessed as reduction in body weight at 2.5 mg/kg, ip dosed daily for 13 days (reference value: 8.3%); type: functional; set-up: scale not given: the % may be the effect or the level left
Mus musculus [10] = test: Antilipolytic activity against mouse C26 cells xenografted in BALB/c mouse assessed as reduction in lipolysis of body fat by measuring glycerol content in serum at 2.5 mg/kg, ip dosed daily for 13 days; type: functional, organism-based
Homo sapiens [11] = species: Homo sapiens; test: Selectivity ratio of EC50 for displacement of [125I]iodocyanopindolol for human beta2 adrenergic receptor expressed in CHO dhfr cell membranes to EC50 for displacement of [125I]iodocyanopindolol from human beta3 adrenergic receptor expressed in CHO dhfr cell membranes
Homo sapiens [12] = species: Homo sapiens; test: Selectivity ratio of EC50 for displacement of [125I]iodocyanopindolol for human beta1 adrenergic receptor expressed in CHO dhfr cell membranes to EC50 for displacement of [125I]iodocyanopindolol from human beta3 adrenergic receptor expressed in CHO dhfr cell membranes

Beta-3 adrenergic receptor (Mus musculus), sequence (P25962 whole entry): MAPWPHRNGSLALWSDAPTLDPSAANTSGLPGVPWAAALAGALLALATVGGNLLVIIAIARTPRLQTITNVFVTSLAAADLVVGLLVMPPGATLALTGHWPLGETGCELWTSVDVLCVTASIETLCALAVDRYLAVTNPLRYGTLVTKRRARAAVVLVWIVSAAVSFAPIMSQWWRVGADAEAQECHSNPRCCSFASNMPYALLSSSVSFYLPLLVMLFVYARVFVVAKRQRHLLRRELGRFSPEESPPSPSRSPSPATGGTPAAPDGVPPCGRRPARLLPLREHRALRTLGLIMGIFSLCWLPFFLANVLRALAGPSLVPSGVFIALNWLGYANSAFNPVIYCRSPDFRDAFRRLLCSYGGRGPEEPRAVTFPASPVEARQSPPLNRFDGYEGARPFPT
Beta-1 adrenergic receptor, sequence (P08588 whole entry): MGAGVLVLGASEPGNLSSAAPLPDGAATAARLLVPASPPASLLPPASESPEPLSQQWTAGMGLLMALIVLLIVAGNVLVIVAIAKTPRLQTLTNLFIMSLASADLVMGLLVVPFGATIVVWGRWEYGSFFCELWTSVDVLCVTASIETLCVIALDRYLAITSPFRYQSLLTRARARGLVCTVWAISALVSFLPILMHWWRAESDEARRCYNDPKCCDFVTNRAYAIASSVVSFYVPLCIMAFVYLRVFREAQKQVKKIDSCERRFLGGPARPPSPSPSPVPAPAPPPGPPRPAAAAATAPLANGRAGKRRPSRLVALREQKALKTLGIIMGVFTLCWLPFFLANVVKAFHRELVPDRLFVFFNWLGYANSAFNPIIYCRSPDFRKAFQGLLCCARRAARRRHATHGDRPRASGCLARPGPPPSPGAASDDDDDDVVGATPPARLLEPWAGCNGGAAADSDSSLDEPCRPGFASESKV
Beta-2 adrenergic receptor, sequence (P07550 whole entry): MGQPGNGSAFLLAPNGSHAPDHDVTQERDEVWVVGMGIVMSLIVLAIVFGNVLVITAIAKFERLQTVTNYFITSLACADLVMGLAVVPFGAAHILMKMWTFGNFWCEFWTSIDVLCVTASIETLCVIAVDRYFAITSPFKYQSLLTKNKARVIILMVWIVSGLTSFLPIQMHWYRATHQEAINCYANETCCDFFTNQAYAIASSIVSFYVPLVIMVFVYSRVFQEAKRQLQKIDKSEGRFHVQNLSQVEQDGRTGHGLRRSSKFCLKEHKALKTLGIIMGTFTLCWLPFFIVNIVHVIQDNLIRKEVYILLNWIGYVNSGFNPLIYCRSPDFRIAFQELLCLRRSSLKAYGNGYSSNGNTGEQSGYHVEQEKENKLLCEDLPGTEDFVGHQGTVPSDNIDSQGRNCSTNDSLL

SMILES	IC50 [1] [nM]	IC50 [2] [nM]	IC50 [3] [nM]	also measured
CCc1ccccc1OC[C@@H](O)CNCCc1ccc(NC(=O)Cc2ccccc2)cc1	8.68	281	36.8	–
O=C(Nc1ccccc1)Nc1ccc(CCNC[C@H](O)COc2cccc3[nH]ccc23)cc1	0.512	52.2	2.88	Ratio EC50 (Homo sapiens [4]): 6; Ratio EC50 [5]: 23; Ratio EC50 (Homo sapiens [6]): 100; inhibition [7]: Active; Activity (Mus musculus [8]): Active; Activity (Mus musculus [9]): 4.6%; Activity (Mus musculus [10]): Active
COC(=O)Nc1ccccc1NC(=O)Nc1ccc(CCNC[C@H](O)COc2cccc3[nH]ccc23)cc1	2.62	–	–	–
CC(C)NC(=O)Nc1ccc(CCNC[C@H](O)COc2cccc3[nH]ccc23)cc1	1.03	–	–	inhibition [7]: Active
CCc1ccccc1OC[C@@H](O)CNCCc1ccc(NC(=O)Nc2ccccc2)cc1	55.5	1420	426	–
CCCCCC(=O)Nc1ccccc1NC(=O)Nc1ccc(CCNC[C@H](O)COc2cccc3[nH]ccc23)cc1	2.08	–	–	–
O=S(=O)(Nc1ccc(CCNC[C@H](O)COc2cccc3[nH]ccc23)cc1)c1ccccc1	2.09	353	14.8	–
CCCCCC(=O)Nc1cccc(NC(=O)Nc2ccc(CCNC[C@H](O)COc3cccc4[nH]ccc34)cc2)c1	1.78	–	–	–
CCCCCC(=O)Nc1ccc(NC(=O)Nc2ccc(CCNC[C@H](O)COc3cccc4[nH]ccc34)cc2)cc1	10.4	–	–	–
O=C(Nc1ccc(CCNC[C@H](O)COc2cccc3[nH]ccc23)cc1)c1ccccc1	1.42	118	36	–
O=C(Cc1ccccc1)Nc1ccc(CCNC[C@H](O)COc2cccc3[nH]ccc23)cc1	1.09	83.1	7.64	–
O=C(NCCc1ccccc1)Nc1ccc(CCNC[C@H](O)COc2cccc3[nH]ccc23)cc1	2.15	–	–	inhibition [7]: Active
O=C(Nc1ccc(F)cc1)Nc1ccc(CCNC[C@H](O)COc2cccc3[nH]ccc23)cc1	2.49	–	–	inhibition [7]: Active
CC(=O)NCc1cccc(OC[C@@H](O)CNCCc2ccc(NC(=O)Nc3ccccc3)cc2)c1	4.7	9840	12700	–
CC(=O)NCc1cccc(OC[C@@H](O)CNCCc2ccc(NS(=O)(=O)c3ccccc3)cc2)c1	–	–	–	Ratio EC50 (Homo sapiens [11]): 45; Ratio EC50 (Homo sapiens [12]): > 90; inhibition [7]: Active
CCc1ccccc1OC[C@@H](O)CNCCc1ccc(NC(=O)c2ccccc2)cc1	7.7	294	124	–
COc1cccc(NC(=O)Nc2ccc(CCNC[C@H](O)COc3cccc4[nH]ccc34)cc2)c1	4.62	–	–	–
CC(=O)NCc1cccc(OC[C@@H](O)CNCCc2ccc(NC(=O)Cc3ccccc3)cc2)c1	4.58	15900	6200	–
CC(=O)NCc1cccc(OC[C@@H](O)CNCCc2ccc(NS(=O)(=O)Nc3ccccc3)cc2)c1	3.41	8430	224	–
COC(=O)Nc1ccc(NC(=O)Nc2ccc(CCNC[C@H](O)COc3cccc4[nH]ccc34)cc2)cc1	1.42	–	–	inhibition [7]: Active
COC(=O)Nc1cccc(NC(=O)Nc2ccc(CCNC[C@H](O)COc3cccc4[nH]ccc34)cc2)c1	1.65	–	–	–
O=C(Nc1ccc(CCNC[C@H](O)COc2cccc3[nH]ccc23)cc1)NC1CCCCC1	2.89	–	–	inhibition [7]: Active
O=C(Nc1ccc(CCNC[C@H](O)COc2cccc3[nH]ccc23)cc1)Nc1cccc(F)c1	2.93	–	–	–
O=C(Nc1ccc(CCNC[C@H](O)COc2cccc3[nH]ccc23)cc1)Nc1ccccc1F	3.58	–	–	–
COc1ccccc1NC(=O)Nc1ccc(CCNC[C@H](O)COc2cccc3[nH]ccc23)cc1	8.44	–	–	–
COc1ccc(NC(=O)Nc2ccc(CCNC[C@H](O)COc3cccc4[nH]ccc34)cc2)cc1	1.49	–	–	inhibition [7]: Active
CCc1ccccc1OC[C@@H](O)CNCCc1ccc(NS(=O)(=O)c2ccccc2)cc1	11.1	954	299	–
CC(=O)NCc1cccc(OC[C@@H](O)CNCCc2ccc(NC(=O)c3ccccc3)cc2)c1	7.81	6060	100000	–
